Laboratory results as given in article PMC5824357 (RNA, 2018).
Ends that are not written are not given here. MBP = not defined here; MS2 = not defined here; HA = not defined here

Assays:
[1] = system: β-globin-6xMS2bs reporter; test: Tethering assay in human HEK293T cells; assay type: cell-based; conditions: MS2-HA-tagged, three independent experiments
Hs CN9BD–CAF40 complex = test: In vitro MBP pull-down, human CN9BD–CAF40; assay type: binding; conditions: MBP-tagged proteins, amylose resin, 50 mM HEPES pH 7.5, 200 mM NaCl, 2 mM DTT, 1 h; SDS-PAGE, Coomassie
How it was run: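 The Hs complex was MBP-NOT1-CN9BD (V1351–L1588) co-expressed in E. coli with His6-CAF40 (R19–E285), purified on amylose, tags removed by HRV3C, then heparin and gel filtration. MBP (20 µg, control) or MBP fusion (40 µg) was incubated 1 h with equimolar complex and amylose resin. Beads were washed five times, eluted with 25 mM maltose, TCA-precipitated and analysed by SDS-PAGE/Coomassie.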

endogenous NOT3 = test: SBP pull-down in HEK293T cells, NOT3; assay type: binding, human
How it was run: (§1)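 HEK293T cells expressed V5-SBP-tagged full-length test protein, with V5-SBP-MBP as negative control. SBP pull-down from lysates was done in the presence of RNaseA. Input (1.5% of V5-SBP proteins, 1% of endogenous CCR4–NOT subunits) and bound fractions (10% and 30%, respectively) were analysed by western blotting with ECL detection.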

F-Luc-5BoxB-A95C7-HhR = test: Tethering assay in S2 cells, F-Luc-5BoxB-A95C7-HhR reporter; assay type: cell-based, Drosophila melanogaster
HA-tagged CCR4 = test: SBP pull-down in HEK293T cells, CCR4; assay type: binding
How it was run: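 Control or CAF40-null HEK293T cells coexpressed HA-CCR4 with V5-SBP-tagged full-length test protein or V5-SBP-MBP negative control. SBP pull-down was done in lysates containing RNaseA. Input (1.5% V5-SBP proteins, 1% CCR4–NOT subunits) and bound (10% and 30%) fractions were western blotted with ECL detection.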

F-Luc-5BoxB mRNA [2] = test: mRNA half-life in S2 cells after actinomycin D; assay type: cell-based, Drosophila melanogaster; conditions: actinomycin D 5 µg/ml; northern blot
How it was run: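 S2 cells were Effectene-transfected with F-Luc-5BoxB reporter, R-Luc control and λN-HA-tagged test protein. Three days post-transfection they were treated with actinomycin D (5 µg/ml final) and collected at successive time points. Reporter mRNA remaining was measured by northern blotting of total RNA.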

Dm CAF40 (GFP-tagged) = test: Coimmunoprecipitation in S2 cells, CAF40; assay type: binding, Drosophila melanogaster; conditions: HA-tagged Bam, S2 cell lysates, RNaseA
F-Luc-5BoxB mRNA [3] = test: Tethering assay in S2 cells, F-Luc-5BoxB reporter; assay type: cell-based, Drosophila melanogaster
Hs CCR4-NOT subcomplexes = test: In vitro MBP pull-down, other Hs CCR4–NOT subcomplexes; assay type: binding, human; conditions: NOT1-10-11 module, catalytic module, CD, NOT3 N-terminal coiled coil, MBP-tagged Bam, pH 7.5, 1 h
How it was run: (§2)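 Proteins were expressed in E. coli BL21 (DE3) Star overnight at 20°C. Tethered-protein constructs carried an N-terminal MBP tag and were purified by amylose resin, anion exchange and gel filtration. MBP (20 µg, negative control) or MBP fusion (40 µg) was incubated 1 h with equimolar purified CCR4–NOT modules plus amylose resin. Beads were washed five times and eluted with 25 mM maltose. Eluates were TCA-precipitated and analysed by SDS-PAGE/Coomassie.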

CCR4 (GFP-tagged) = test: Coimmunoprecipitation in S2 cells, CCR4; assay type: binding, Drosophila melanogaster; conditions: HA-tagged Bam, S2 cell lysates, RNaseA
NOT2 (GFP-tagged) = test: Coimmunoprecipitation in S2 cells, NOT2; assay type: binding, Drosophila melanogaster; conditions: HA-tagged Bam, S2 cell lysates, RNaseA
NOT3 (GFP-tagged) = test: Coimmunoprecipitation in S2 cells, NOT3; assay type: binding, Drosophila melanogaster; conditions: HA-tagged Bam, S2 cell lysates, RNaseA
endogenous CAF40 = test: SBP pull-down in HEK293T cells, CAF40; assay type: binding, human; conditions: V5-SBP-tagged, wild-type HEK293T, RNaseA
How it was run: as §1

endogenous NOT1 = test: SBP pull-down in HEK293T cells, NOT1; assay type: binding, human
How it was run: as §1

[4] = system: Dm NOT1-CN9BD–CAF40 complex; test: In vitro MBP pull-down, Dm CN9BD–CAF40; assay type: binding, Drosophila melanogaster; conditions: MBP-tagged proteins, amylose resin, 50 mM HEPES pH 7.5, 200 mM NaCl, 2 mM DTT, 1 h; SDS-PAGE, Coomassie
How it was run: as §2

Dm CAF40 (V186E) = test: Coimmunoprecipitation in S2 cells, CAF40 V186E; assay type: binding, Drosophila melanogaster; conditions: HA-tagged Bam, S2 cell lysates, RNaseA
endogenous NOT2 = test: SBP pull-down in HEK293T cells, NOT2; assay type: binding, human
How it was run: as §1

[5] = system: Dm NOT1-CN9BD–CAF40 complex (containing CAF40 V186E or 2xMut); test: In vitro MBP pull-down, Dm CN9BD–CAF40 with CAF40 mutants; assay type: binding, Drosophila melanogaster; conditions: MBP-tagged Bam, pH 7.5, 1 h
How it was run: as §2

[6] = system: catalytic module (containing Hs CCR4a); test: In vitro MBP pull-down, Hs catalytic module; assay type: binding, human; conditions: recombinant proteins
NOT1 (GFP-tagged) = test: Coimmunoprecipitation in S2 cells, NOT1; assay type: binding, Drosophila melanogaster; conditions: HA-tagged Bam, S2 cell lysates, RNaseA
[7] = V5-SBP-tagged, wild-type HEK293T, RNaseA

With “CBM alone fused to MBP: MS2-HA-MBP-Bam 13–36 ({MS2-HA-MBP}-DDQQLDHNFKQMEEHLALMVEGNE; reading uncertain; UniProt P22745 13-36, looked up, fragment)” as the molecule, how does the “degradation/repression of β-globin-6xMS2bs reporter” value [1] read?
The value was “as active as full-length Bam”.

B1: Bam: Drosophila melanogaster Bag-of-marbles, Uniprot P22745, residues 1–442, variously tagged (protein)
chain: MLNARDVCPEGNDDQQLDHNFKQMEEHLALMVEGNENEDPRKATCEYEDTNEDGATCTSGVLSEIQENFGRLRLCDVTAPLLEFHGLDCLQQIQKRSRHFAFDGSPAKKSRSGGVLVTGPKQKQLQKENVWNRKSKGSASADNIEKLPITIEKLHMIGLHGDCLEHNAVLRLMNLFRSLHDHLTADLGFSRQNSMPSDYLFDMPVKSTMPKSLNVRYQLQVLCTKVERFLVQQRRTLEANRHFDFEKYDECDKLLKGFASYLDNFKLLLKPKMRNRNGNSGSNADKFHTQRMERLLIGLRDWIKAAHLSVHVFNWEMDLEHRYSGAMTESHKSLNERAILLSGAELRAAEARGISAEDLFIAQRYKLGGPIYCVLEQHEFLSALIANPETYFPPSVVAICGPQKLGAVSMEQPSASEEEFEETEEVPSSPPRHTGRVPRFRS
modifications: left off: MBP, N-terminal, kept
B1 was tested. Which interaction in pull-down (Hs CN9BD–CAF40 complex) did it give?
The interaction in pull-down was “interacted only with the CN9BD–CAF40 module”.

And the “pull-down of endogenous NOT3, CAF40-null cells” value (endogenous NOT3; CAF40-null HEK293T)?
The value was “did not interact with endogenous NOT1, NOT2 and NOT3”.

What about the “pull-down of endogenous NOT3” value (endogenous NOT3; [7]) of the same molecule?
The value was “pulled down all of the tested subunits”.

What about the “repression of deadenylation-resistant reporter” value (F-Luc-5BoxB-A95C7-HhR) of the same molecule?
The value was “repressed the expression of this reporter in S2 cells”.

What about the “pull-down of HA-tagged CCR4, CAF40-null cells” value (HA-tagged CCR4; CAF40-null HEK293T) of the same molecule?
The value was “did not interact”.

What about the “pull-down of HA-tagged CCR4” value (HA-tagged CCR4; [7]) of the same molecule?
The value was “as well as HA-tagged CCR4”.

What about the mRNA half-life (F-Luc-5BoxB mRNA [2]) of the same molecule?
The mRNA half-life was “shortening of the mRNA half-life”.

And the “coimmunoprecipitation with CAF40” value (Dm CAF40 (GFP-tagged))?
Its value is “interacted with NOT1, NOT2, NOT3, CCR4, and CAF40”.

What about the “tethering activity in CAF40-depleted cells” value (F-Luc-5BoxB mRNA [3]; CAF40 KD (∼10% of control levels)) of the same molecule?
The value was “partially suppressed Bam activity”.

And the “repression in CAF40-depleted cells complemented with CAF40 V186E” value (F-Luc-5BoxB mRNA [3]; CAF40 KD + CAF40 V186E)?
The value was “not by expression of the CAF40 V186E mutant”.

And the “repression in CAF40-depleted cells complemented with wild-type CAF40” value (F-Luc-5BoxB mRNA [3]; CAF40 KD + wild-type CAF40)?
Its value is “restored by transient expression of wild-type CAF40”.

What about the “F-Luc-5BoxB mRNA degradation in DCP2-depleted cells” value (F-Luc-5BoxB mRNA [3]; DCP2 knockdown, DCP2 E361Q overexpressed) of the same molecule?
Its value is “impaired”.

What about the “F-Luc activity in DCP2-depleted cells” value (F-Luc-5BoxB mRNA [3]; DCP2 knockdown, DCP2 E361Q overexpressed, F-Luc activity) of the same molecule?
Its value is “not restored”.

And the “tethering activity in cells overexpressing CAF40 V186E” value (F-Luc-5BoxB mRNA [3]; GFP-CAF40 V186E overexpressed)?
The value was “suppressed in cells overexpressing the CAF40 V186E mutant”.

And the “tethering activity in cells overexpressing CAF40 wild-type” value (F-Luc-5BoxB mRNA [3]; GFP-CAF40 wild-type overexpressed)?
The value was “not when CAF40 wild-type was overexpressed”.

What about the “F-Luc-5BoxB mRNA degradation after NOT1 depletion” value (F-Luc-5BoxB mRNA [3]; NOT1-depleted S2 cells) of the same molecule?
Its value is “partially suppressed degradation of F-Luc-5BoxB mRNA”.

And the “interaction in pull-down with any other subcomplex” value (Hs CCR4-NOT subcomplexes)?
Its value is “not with any other subcomplex”.

And the “coimmunoprecipitation with CCR4” value (CCR4 (GFP-tagged))?
Its value is “interacted with NOT1, NOT2, NOT3, CCR4, and CAF40”.

And the “coimmunoprecipitation with NOT2” value (NOT2 (GFP-tagged))?
Its value is “interacted with NOT1, NOT2, NOT3, CCR4, and CAF40”.

And the “coimmunoprecipitation with NOT3” value (NOT3 (GFP-tagged))?
The value was “interacted with NOT1, NOT2, NOT3, CCR4, and CAF40”.

What about the “pull-down of endogenous CAF40” value (endogenous CAF40) of the same molecule?
The value was “pulled down all of the tested subunits”.

And the “pull-down of endogenous NOT1, CAF40-null cells” value (endogenous NOT1; CAF40-null HEK293T)?
The value was “did not interact with endogenous NOT1, NOT2 and NOT3”.

What about the “pull-down of endogenous NOT1” value (endogenous NOT1; [7]) of the same molecule?
The value was “pulled down all of the tested subunits”.

What about the interaction in pull-down [4] of the same molecule?
The interaction in pull-down was “also interacted with the Dm CN9BD–CAF40 module”.

What about the “coimmunoprecipitation with CAF40 V186E” value (Dm CAF40 (V186E)) of the same molecule?
The value was “sufficient to abolish binding to full-length Bam in cell lysates”.

What about the “pull-down of endogenous NOT2, CAF40-null cells” value (endogenous NOT2; CAF40-null HEK293T) of the same molecule?
Its value is “did not interact with endogenous NOT1, NOT2 and NOT3”.

And the “pull-down of endogenous NOT2” value (endogenous NOT2; [7])?
Its value is “pulled down all of the tested subunits”.

And the “disruption of interaction by V186E substitution in CAF40” value ([5]; CAF40 V186E)?
The value was “sufficient to disrupt the interaction with Bam in vitro”.

What about the “disruption of interaction by 2xMut in CAF40” value ([5]; CAF40 Y139D, G146W (2xMut)) of the same molecule?
The value was “sufficient to disrupt the interaction with Bam in vitro”.

And the “direct interaction with the catalytic module” value [6]?
Its value is “did not observe a direct interaction”.

And the “displacement of CAF1-NOT1 subcomplex from CCR4a” value [6]?
Its value is “did not competitively displace the CAF1-NOT1 subcomplex from CCR4a”.

What about the “coimmunoprecipitation with NOT1” value (NOT1 (GFP-tagged)) of the same molecule?
The value was “interacted with NOT1, NOT2, NOT3, CCR4, and CAF40”.
